# This excerpt belongs to a sample that is enriched for hits.
# Yeast life ext: extends the lifespan of yeast | S. cerevisiae growth with nicotinamide, OD615; deaD strain in restrictive glucose medium | inhibition of the nicotinamide effect, % at 10 µM | 130,000 tested, 0.68% active;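 active means inhibition above a set limit, placed 3 SD over the median of all compounds, cut at about 26% in these data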;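 further: 0% = nicotinamide-treated wells and 100% = cells grown without nicotinamide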
#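 Assay system: engineered S. cerevisiae DeaD replicative-lifespan strain, galactose-grown log-phase cells; medium: restrictive CSMM-D dextrose medium; also added: nicotinamide, 1.5 mM, co-present with compound; schedule: 48 h compound exposure at 30 °C, humidified; detection: absorbance at 615 nm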
# PostGolgi ctrl: inhibits growth of the yeast control strain; 98,000 tested, 5% active; efflux-deficient yeast background strain, growth absorbance A615, 16 h; inhibition, % at 10 µM
# PostGolgi yeast: growth inhibition of a yeast mutant, post-Golgi transport screen. post-Golgi transport phenotypic cell assay. inhibition, % at 10 µM. 98,000 tested, 0.9% active. AID 739;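 further: yeast cells grown in 1536-well plates; yeast grown about 18 h at 30C before absorbance read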
# Yeast growth inh: yeast BB579 growth reduction in restrictive medium. S. cerevisiae BB579 growth, OD615, 48 h. inhibition, % at 10 µM. 140,000 tested, 0.51% active. AID 804;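 active means inhibition above a set limit, 3 SD over the mean compound inhibition, cut at about 44% in these data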
#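 Test system: DeaD yeast strain BB579 / Buffer or medium: restrictive glucose-based CSMM-D medium / Doses: single 10 µM dose / Schedule: 4 h cell preincubation, 48 h compound exposure, 30 °C humidified / Technique: culture absorbance at 615 nm / Controls: amphotericin B positive control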
# An asterisk follows results filed as active; · = no result shown. Unless noted, no stated cut-off is given here; in the data, active means inhibition above about 30%; inactive means the rest.
SMILES,Yeast life ext,PostGolgi ctrl,PostGolgi yeast,Yeast growth inh
O=C(NC(NCc1cccnc1)C(Cl)(Cl)Cl)c1cccc2ccccc12 (centres undefined),4,·,·,-20
COc1c2c(nc3occc13)C(CC=C(C)C)(OC)C(OC(C)=O)CC2 (centres undefined),·,·,·,-44
Cc1cccc(N2CCN(C(=O)c3ccc(CS(=O)(=O)c4ccccc4C)o3)CC2C)c1 (centres undefined),-9,14,-2,-12
COc1cc(OC)cc(-c2cc3nc4c(c(N5CCN(c6ncccn6)CC5)n3n2)CCCC4)c1,-11,69*,1,-35
NC(=O)c1ccc(NC(=O)c2ccc(CN3CCOCC3)cc2)cc1,1,10,-3,-22
CCC(C)c1ccc(OCCN2CCCC2)cc1 (centres undefined),-1,36*,7,-38
N#Cc1ccccc1/C=N/Nc1nc(-c2ccccc2)c2cc(Br)ccc2n1,7,10,5,-30
Cc1ccccc1NC(=S)c1nc2ccccc2[nH]1,-6,·,·,50*
CCCS(=O)(=O)N1CCC(C(=O)NCCCN(CC)c2cccc(C)c2)CC1,-7,-8,2,14
Cc1ccc(S(=O)(=O)NN2C(=O)/C(=C/c3cccn3C)SC2=S)cc1,30*,·,·,-47
COc1ccc(NS(=O)(=O)c2cc(NC(=O)c3cccc(OCc4c(C)noc4C)c3)ccc2OC)cc1,5,·,·,-24
CCN(CC)Cc1ccccc1Sc1ccccc1,1,·,·,-19
NC(=O)N/N=C/c1ccccc1OCC(=O)NCc1ccccc1,12,·,·,-33
Cc1cc([N+](=O)[O-])cnc1NC(C)c1ccccc1 (centres undefined),1,13,-10,-40
Cc1noc(NS(=O)(=O)c2ccc(NC(=O)CSc3ncccn3)cc2)c1C,-4,3,1,-1
CC(c1nnnn1C(C)(C)C)N(Cc1cccnc1)Cc1ccccc1Cl (centres undefined),10,32*,17,-43
COC1=C(N)C(=O)c2nc(-c3nc(C(=O)O)c(C)c(-c4ccc(OC)c(OC)c4O)c3N)ccc2C1=O,-7,·,·,97*
Cc1nc(Oc2ccc(S(=O)(=O)N3CCOCC3)cc2Cl)c2c3c(sc2n1)CCCC3,0,·,·,-40
COc1ccc(/C=C/C(=O)OCC(=O)Nc2ccc(C)cc2)cc1S(=O)(=O)N1CCOCC1,2,·,·,-31
COCCOC(=O)/C(=C/c1ccc(OC(=O)c2ccccc2)cc1)C(C)=O,39*,·,·,-44
CCOC(=O)C1=C(N)OC2=C(C(=O)CCC2)C1c1sccc1C (centres undefined),47*,·,·,-8
COc1ccc(S(=O)(=O)N2CCOCC2)c(Cl)c1Cl,0,30*,-1,-25
COc1ccc(CCNC(=O)C2CCN(S(C)(=O)=O)CC2)cc1,-3,13,0,2
CCNc1ccc2noc3c2c1C(=O)c1ccccc1-3,·,·,·,-12
O=C(Nc1ccc(Cl)cc1)ON=C1CCCC1,-10,·,·,99*
SMILES,Yeast life ext,PostGolgi ctrl,PostGolgi yeast,Yeast growth inh
CC1(C)NC(=O)N(CCCCOc2ccc3ccccc3c2Cl)C1=O,-7,41*,-2,-43
CCC(=O)Nc1ccc(S(=O)(=O)Nc2ncccn2)cc1,2,31*,2,-22
CC(=O)COC(=O)c1cccc(N2C(=O)C3C4C=CC(C4)C3C2=O)c1 (centres undefined),-9,31*,3,19
CC(=O)c1cccc(NC(=O)Cc2coc3cc4c(cc23)CCC4)c1,-4,·,·,-60
Cc1ccc(C(=O)NCCSc2ccc(Cl)cc2)cc1[N+](=O)[O-],-26,36*,11,-48
CNc1cc(CSC)nc(SCc2ccc(Cl)cc2Cl)n1,-5,39*,-10,11
N#Cc1ccc(-c2cccnc2)nc1SCc1ccc(Cl)c(Cl)c1,3,·,·,-48
Cc1nn2c(COc3ccc(NC(=O)c4ccccc4Cl)cc3)nnc2c2ccccc12,0,·,·,-4
Cc1[nH]nc(Sc2ccccn2)c1[N+](=O)[O-],-3,·,·,4
C=CCn1cnc2c(c1=O)c1nc3ccccc3nc1n2/N=C/c1cc(OC)c(OC)c(OC)c1,-24,2,20,58*
CCOC(=O)C(NC(=O)c1ccc(Cl)cc1Cl)(Nc1ccc(C)cc1)C(F)(F)F (centres undefined),-5,6,3,-18
C(=N\N1CCN(C2c3ccccc3-c3ccccc32)CC1)/c1ccccn1,-7,31*,-9,6
O=c1[nH]c2ccccc2n1CCCSCCCn1c(=O)[nH]c2ccccc21,·,·,·,-54
Cc1ccccc1N(C(=O)Cn1nnc(-c2cccs2)n1)C(C(=O)NCCC(C)C)c1ccco1 (centres undefined),-24,14,4,-3
CC(C)C(c1nnnn1Cc1ccccc1)N1CCN(Cc2ccc3c(c2)OCO3)CC1 (centres undefined),65*,6,-8,4
CCCCCCCCCOC(=O)C(CC(=O)O)N1CCOCC1 (centres undefined),29*,0,4,-41
Oc1cnn(-c2ccccc2)c1,-3,32*,-7,-2
O=C1CC(N2CCC(O)(c3ccc(Cl)cc3)CC2)C(=O)N1 (centres undefined),3,2,6,-52
O=Cc1ccc(OC2OCCOC2Oc2ccc(C=O)cc2)cc1 (centres undefined),0,·,·,-21
CCCc1cc(C(N)=O)c(NC(=O)c2cc(C)on2)s1,-10,49*,9,-8
COc1ccc(N(CC(O)Cn2cnc3ccccc32)S(=O)(=O)c2ccc(C)cc2)cc1 (centres undefined),5,·,·,-25
CCCCOc1cccc(C2(C(=O)O)CCCC2)c1,28*,-1,-1,-7
CC(C)(C)C(=O)/C=C(N)/C=C/c1ccccc1,-14,33*,-2,-67
CC(C)(C)Nc1nc(SCc2ccccc2)nc(N2CCOCC2)n1,-7,47*,-6,-41
O=C(c1ccccc1)c1nc2ccccc2[nH]c1=O,76*,0,1,-53
SMILES,Yeast life ext,PostGolgi ctrl,PostGolgi yeast,Yeast growth inh
Cc1nc2sc(C(c3ccco3)N3CCN(c4ccccc4F)CC3)c(O)n2n1 (centres undefined),·,·,·,-34
CCC(=O)Nc1ccc(C(=O)NNC(=O)Cc2ccccc2)cc1,-1,·,·,10
CCCc1cc2c(=O)n(NC(=O)c3nn(C)cc3[N+](=O)[O-])c(C)nc2s1,-1,·,·,-1
c1ccc(C2CC(c3ccccc3)n3c(nc4ccccc43)N2)cc1 (centres undefined),6,·,·,-27
O=C(C1CCN(Cc2ccccc2)CC1)N1CCCC1,1,5,-9,-40
COc1cc2c(cc1OC)CN(Cc1ccc(C)s1)CC2,40,43*,-1,-67
O=S(=O)(c1ccc2c(c1)OCCO2)N(Cc1ccc(F)cc1)Cc1nnc(-c2cccs2)o1,-14,35*,-4,-66
CCc1cccc(NC(=O)CCCSc2nc3ccccc3[nH]2)c1,0,·,·,10
Cn1c(COc2ccccc2)nnc1SCc1cc(=O)[nH]c2ccccc12,44*,5,-1,-8
O=S(=O)(NCC1CCCO1)c1ccc(Br)s1 (centres undefined),-3,2,6,-21
COc1ccc(-c2cn3c(C)c(C(=O)N4CCN(c5ccc(F)cc5)CC4)sc3n2)cc1,0,8,5,-25
